Measurements as given in ChEMBL document CHEMBL1142915, “Synthesis, structure, and estrogenic activity of 4-amino-3-(2-methylbenzyl)coumarins on human breast carcinoma cells” (Bioorg Med Chem, 2007).
Active and inactive are the calls of the source. The calls are words filed in the database; no cut-off is given here. Residues, ends and D or L forms follow the SMILES beside them. *: point of attachment. Cbz = O=C(OCc1ccccc1)*

How the values were obtained:
MDA-MB-231 = assay: Effect on proliferation of estrogen receptor deficient MDA-MB-231 cells at 1 uM after 3 days; format: functional, cell-based; conditions: Homo sapiens
How it was run: (§1)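 Cells were held at least 2 days in phenol red-free DMEM with 10% charcoal-stripped FBS at 37 °C and 5% CO2, then plated at 10^4 cells/cm2. On day 1 the medium was replaced with medium containing compound at 10^-6 M. On day 4 cells were trypsinized and counted electronically. Values are % of untreated control, mean of four determinations ±SD, by ANOVA with Dunnett's test.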

MCF7 [1] = assay: Increase in proliferation of estrogen receptor expressing MCF7 cells at 1 uM after 3 days; format: functional, cell-based; conditions: Homo sapiens; how it was run: as §1
MCF7 [2] = assay: Down regulation of estrogen receptor expression in MCF7 cells at 1 uM after 24 hrs; format: functional, cell-based; conditions: Homo sapiens
How it was run: (§2)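 MCF-7 cells were kept at least 2 days in phenol red-free DMEM with 10% charcoal-stripped FBS, seeded on glass coverslips at 10^4 cells/cm2, and treated 2 days later for 24 h. After fixation they were immunostained for ERα with HC-20 rabbit antiserum (1:40, 60 min, Triton-permeabilized) and Texas Red amplification. Median nuclear gray level was measured over about 80–120 nuclei per culture and expressed relative to untreated control. Statistics: Kruskal–Wallis with Dunn's test.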

MCF7 [3] = assay: Inhibition of increase in proliferation of estrogen receptor expressing MCF7 cells at 10 uM after 3 days; format: functional, cell-based; conditions: Homo sapiens
MCF7 [4] = assay: Down regulation of estrogen receptor expression in MCF7 cells at 1 nM after 24 hrs; format: functional, cell-based; conditions: Homo sapiens; how it was run: as §2
Estrogen receptor = target: T1, Estrogen receptor (Homo sapiens, UniProt P03372); assay: Activity at ER assessed as enhancement of estrogen response element-driven gene transactivation in MVLN cells after 24 hrs by luciferase reporter gene assay relative to control
T1 sequence (P03372 whole entry): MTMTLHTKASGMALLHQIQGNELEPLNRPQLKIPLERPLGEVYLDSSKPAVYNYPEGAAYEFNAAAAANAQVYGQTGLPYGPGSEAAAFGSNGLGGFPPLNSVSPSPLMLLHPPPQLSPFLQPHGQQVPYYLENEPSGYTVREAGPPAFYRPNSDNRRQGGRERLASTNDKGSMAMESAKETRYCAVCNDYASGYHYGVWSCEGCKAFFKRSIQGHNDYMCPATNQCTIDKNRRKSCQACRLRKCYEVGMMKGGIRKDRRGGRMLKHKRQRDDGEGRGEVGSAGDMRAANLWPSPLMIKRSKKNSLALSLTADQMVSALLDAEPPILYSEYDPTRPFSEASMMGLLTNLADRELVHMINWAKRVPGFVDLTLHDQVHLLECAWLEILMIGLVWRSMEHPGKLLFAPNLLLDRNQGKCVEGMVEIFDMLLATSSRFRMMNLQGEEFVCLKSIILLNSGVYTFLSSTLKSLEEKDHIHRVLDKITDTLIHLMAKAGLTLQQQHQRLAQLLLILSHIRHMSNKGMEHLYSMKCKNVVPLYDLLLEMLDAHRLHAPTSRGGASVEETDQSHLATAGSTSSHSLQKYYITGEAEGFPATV

MCF7 [5] = assay: Abrogation of estrogen receptor down regulation in MCF7 cells at 10 uM after 7 hrs; conditions: Homo sapiens
[6] = target: T2, Estrogen receptor (Homo sapiens) (UniProt P03372); assay: Displacement of [3H]17beta-estradiol from estrogen receptor relative to estradiol
T2 sequence (whole entry): T1 sequence (P03372 whole entry)
How it was run: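 Purified recombinant human ERα, diluted in 1 mg/mL BSA, adsorbed onto hydroxyapatite, washed, then incubated overnight at 0–4 °C with 1 nM [3H]E2 plus increasing amounts of cold E2 or test compound. HAP-bound radioactivity was extracted with ethanol and counted by liquid scintillation. RBA = […] × 100.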

CCCCCNc1c(Cc2ccccc2C)c(=O)oc2cc(OC)ccc12
Activity (MDA-MB-231): inactive

Cc1ccccc1Cc1c(NCCc2ccccc2)c2ccccc2oc1=O
Activity (MDA-MB-231): inactive

Cc1ccccc1Cc1c(NC2CCCCC2)c2ccccc2oc1=O
Activity (MCF7 [1]): Active
Activity (MDA-MB-231): inactive
Activity (MCF7 [2]): Active

C[C@]12CC[C@@H]3c4ccc(O)cc4C[C@@H](CCCCCCCCC[S+]([O-])CCCC(F)(F)C(F)(F)F)[C@H]3[C@@H]1CC[C@@H]2O (some centres undefined)
Activity (MCF7 [3]): Active

C[C@]12CC[C@@H]3c4ccc(O)cc4CC[C@H]3[C@@H]1CC[C@@H]2O
Activity (MCF7 [4]): Active

CCCCCCCCCCCCNc1c(Cc2ccccc2C)c(=O)oc2ccccc12
EC50 (Estrogen receptor): 100 nM
Activity (MDA-MB-231): inactive

CC(C)C[C@@H](C=O)NC(=O)[C@H](CC(C)C)NC(=O)[C@H](CC(C)C)NC(=O)OCc1ccccc1 (Cbz-Leu-Leu-Leu-aldehyde)
Activity (MCF7 [5]): Active

Cc1ccccc1Cc1c(NC2CCCC2)c2ccccc2oc1=O
Activity (MCF7 [1]): Active
RBA [6]: < 0.1%
Activity (MDA-MB-231): inactive
Activity (MCF7 [2]): Active
